Test results from PMC8892665 (ACS Omega, 2022).
Several values for one entry are separate records, joined by “and”; a condition that tells them apart may be missing. Identical values can stand only once.

Tests used:
[1] = target: calf intestinal alkaline phosphatase (CIAP) (Bos taurus, UniProt P19111); assay: Calf intestinal alkaline phosphatase inhibition assay; assay type: biochemical
[2] = DPPH free radical scavenging; settings: for DPPH radical scavenging % inhibition: at 100 μg/mL; for DPPH radical scavenging IC50: concentrations 100, 50, 25, 10 μg/mL, graphical method
Method in brief: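 DPPH (3.92 mg per 100 mL of 82% methanol) was combined with test compound at final 100, 50, 25 or 10 μg/mL and incubated 1 h at 25 °C in the dark. Absorbance at 517 nm. Scavenging % = […]. Triplicate, ascorbic acid positive control, IC50 obtained graphically.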

Sequence of calf intestinal alkaline phosphatase (CIAP) (P19111 20-533): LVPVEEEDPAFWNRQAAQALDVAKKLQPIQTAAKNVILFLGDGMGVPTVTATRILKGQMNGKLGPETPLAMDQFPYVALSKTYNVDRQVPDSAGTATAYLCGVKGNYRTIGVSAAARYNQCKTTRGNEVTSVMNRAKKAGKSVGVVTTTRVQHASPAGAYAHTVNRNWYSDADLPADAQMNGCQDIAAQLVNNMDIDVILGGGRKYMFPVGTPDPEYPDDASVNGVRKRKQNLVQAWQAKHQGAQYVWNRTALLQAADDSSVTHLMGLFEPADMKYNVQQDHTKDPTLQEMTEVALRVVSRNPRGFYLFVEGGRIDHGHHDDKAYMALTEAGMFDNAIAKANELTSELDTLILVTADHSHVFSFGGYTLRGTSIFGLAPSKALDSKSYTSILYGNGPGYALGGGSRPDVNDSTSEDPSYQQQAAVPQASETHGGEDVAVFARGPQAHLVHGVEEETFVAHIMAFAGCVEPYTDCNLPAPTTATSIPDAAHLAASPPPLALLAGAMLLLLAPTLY

Row | Compound | alkaline phosphatase inhibitory activity (in words) [1] | DPPH radical scavenging IC50 [2] | DPPH radical scavenging % inhibition [2]
1 | 4-(4-Hydroxyphenyl)-6-(2-methoxyphenyl)-3,4,6,7-tetrahydro-1H-pyrrolo[3,4-d]pyrimidine-2,5-dione [3k] | low activities |  | less than 50%
2 | 4-(4-Hydroxyphenyl)-6-(3-methoxyphenyl)-3,4,6,7-tetrahydro-1H-pyrrolo[3,4-d]pyrimidine-2,5-dione [3i] | no inhibition |  | less than 50%
3 | 6-(4-Hydroxyphenyl)-6-(2-nitrophenyl)-3,4,6,7-tetrahydro-1H-pyrrolo[3,4-d]pyrimidine-2,5-dione [3h] | moderate activity | 2.61 µg/mL | about 60%
4 | O=C1NC2=C(C(=O)N(Cc3ccccc3)C2)C(c2ccc(O)cc2)N1 (stereo not shown) [3a, 6-Benzyl-4-(4-hydroxyphenyl)-3,4,6,7-tetrahydro-1H-pyrrolo[3,4-d]pyrimidine-2,5-dione] | no inhibition | 2.61 µg/mL | about 60%
5 | CCCCCCCCN1CC2=C(C1=O)C(c1ccc(O)cc1)NC(=O)N2 (stereo not shown) [3b, 4-(4-Hydroxyphenyl)-6-octyl-3,4,6,7-tetrahydro-1H-pyrrolo[3,4-d]pyrimidine-2,5-dione] |  | 2.6 µg/mL | 
6 | O=C1NC2=C(C(=O)N(Cc3ccc(Cl)cc3)C2)C(c2ccc(O)cc2)N1 (stereo not shown) [3c, 6-(4-Chlorobenzyl)-4-(4-hydroxyphenyl)-3,4,6,7-tetrahydro-1H-pyrrolo[3,4-d]pyrimidine-2,5-dione] | low activities |  | less than 50%
7 | O=C1NC2=C(C(=O)N(Cc3ccc(F)cc3)C2)C(c2ccc(O)cc2)N1 (stereo not shown) [3d, 6-(4-Fluorobenzyl)-4-(4-hydroxyphenyl)-3,4,6,7-tetrahydro-1H-pyrrolo[3,4-d]pyrimidine-2,5-dione] |  |  | less than 50%
8 | O=C1NC2=C(C(=O)N(c3ccc(F)cc3)C2)C(c2ccc(O)cc2)N1 (stereo not shown) [3f, 6-(4-Fluorophenyl)-4-(4-hydroxyphenyl)-3,4,6,7-tetrahydro-1H-pyrrolo[3,4-d]pyrimidine-2,5-dione] |  | 2.86 µg/mL | 
9 | O=C1NC2=C(C(=O)N(c3nc4ccccc4[nH]3)C2)C(c2ccc(O)cc2)N1 (stereo not shown) [3g, 6-(1H-Benzo[d]imidazol-2-yl)-4-(4-hydroxyphenyl)-3,4,6,7-tetrahydro-1H-pyrrolo[3,4-d]pyrimidine-2,5-dione] |  | 1.85 µg/mL | 
10 | COc1ccc(N2CC3=C(C2=O)C(c2ccc(O)cc2)NC(=O)N3)cc1 (stereo not shown) [3j, 4-(4-Hydroxyphenyl)-6-(4-methoxyphenyl)-3,4,6,7-tetrahydro-1H-pyrrolo[3,4-d]pyrimidine-2,5-dione] |  | 2.48 µg/mL | 
11 | O=C1NC2=C(C(=O)N(Cc3ccccc3)C2)C(c2ccccc2O)N1 (stereo not shown) [4a, 6-Benzyl-4-(2-hydroxyphenyl)-3,4,6,7-tetrahydro-1H-pyrrolo[3,4-d]pyrimidine-2,5-dione] |  |  | less than 50%
12 | O=C1NC2=C(C(=O)N(Cc3ccc(F)cc3)C2)C(c2ccccc2O)N1 (stereo not shown) [4d, 6-(4-Fluorobenzyl)-4-(2-hydroxyphenyl)-3,4,6,7-tetrahydro-1H-pyrrolo[3,4-d]pyrimidine-2,5-dione] |  |  | less than 50%
13 | O=C1NC2=C(C(=O)N(c3ccc(Cl)cc3)C2)C(c2ccccc2O)N1 (stereo not shown) [4e, 6-(4-Chlorophenyl)-4-(2-hydroxyphenyl)-3,4,6,7-tetrahydro-1H-pyrrolo[3,4-d]pyrimidine-2,5-dione] |  |  | 60%
14 | O=C1O[C@H]([C@@H](O)CO)C(O)=C1O [ascorbic acid, reference compound] |  | 0.25 µg/mL | 97%

Second part, led by results:

Row | alkaline phosphatase inhibitory activity (in words) [1] | DPPH radical scavenging IC50 [2] | Compound | DPPH radical scavenging % inhibition [2]
15 | good activity |  | 4-(2-Hydroxyphenyl)-6-(2-methoxyphenyl)-3,4,6,7-tetrahydro-1H-pyrrolo[3,4-d]pyrimidine-2,5-dione [4i] | less than 50%
16 | moderate activity | 1.72 µg/mL | 4-(2-Hydroxyphenyl)-6-(2-nitrophenyl)-3,4,6,7-tetrahydro-1H-pyrrolo[3,4-d]pyrimidine-2,5-dione [4h] | approximately 70%
17 | no inhibition |  | 4-(2-Hydroxyphenyl)-6-(3-methoxyphenyl)-3,4,6,7-tetrahydro-1H-pyrrolo[3,4-d]pyrimidine-2,5-dione [4k] | less than 50%
18 |  | 2.731 µg/mL and 2.73 µg/mL | CCCCCCCCN1CC2=C(C1=O)C(c1ccccc1O)NC(=O)N2 (stereo not shown) [4b, 4-(2-Hydroxyphenyl)-6-octyl-3,4,6,7-tetrahydro-1H-pyrrolo[3,4-d]pyrimidine-2,5-dione] | 
19 | no inhibition |  | O=C1NC2=C(C(=O)N(Cc3ccc(Cl)cc3)C2)C(c2ccccc2O)N1 (stereo not shown) [4c, 6-(4-Chlorobenzyl)-4-(2-hydroxyphenyl)-3,4,6,7-tetrahydro-1H-pyrrolo[3,4-d]pyrimidine-2,5-dione] | less than 50%
20 | low activities | 0.48 µg/mL | O=C1NC2=C(C(=O)N(c3ccc(F)cc3)C2)C(c2ccccc2O)N1 (stereo not shown) [4f, 6-(4-Fluorophenyl)-4-(2-hydroxyphenyl)-3,4,6,7-tetrahydro-1H-pyrrolo[3,4-d]pyrimidine-2,5-dione] | highest percent of inhibition
21 | no inhibition | 0.75 µg/mL | O=C1NC2=C(C(=O)N(c3nc4ccccc4[nH]3)C2)C(c2ccccc2O)N1 (stereo not shown) [4g, 6-(1H-Benzo[d]imidazol-2-yl)-4-(2-hydroxyphenyl)-3,4,6,7-tetrahydro-1H-pyrrolo[3,4-d]pyrimidine-2,5-dione] | 80% and 70–80%
22 | low activities | 2.45 µg/mL | COc1ccc(N2CC3=C(C2=O)C(c2ccccc2O)NC(=O)N3)cc1 (stereo not shown) [4j, 4-(2-Hydroxyphenyl)-6-(4-methoxyphenyl)-3,4,6,7-tetrahydro-1H-pyrrolo[3,4-d]pyrimidine-2,5-dione] | 
